This note sets out measurements from ChEMBL document CHEMBL1137541, “[(2-Phenylindol-3-yl)methylene]propanedinitriles inhibit the growth of breast cancer cells by cell cycle arrest in G(2)/M phase and apoptosis” (Bioorg Med Chem, 2007).

Active and inactive are the calls of the source. The calls are words filed in the database; no cut-off is given here.

Usually IC50 stands for the midpoint of a concentration-inhibition curve.

For assay [1], the system named is MDA-MB-231. In words: Antiproliferative activity against human MDA-MB-231 cells after 4 days by microplate assay. Particulars: MDA-MB-231, 96 h. Type of assay: functional, cell-based. The method in brief:
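Cells grown 2–3 days in 96-well plates (37 °C, 5% CO2), medium then replaced with compound-containing medium (controls 0.1% DMF), about 4 days' exposure. Fixed with 1% glutaric dialdehyde, stained with 0.02% crystal violet for 25 min, dye extracted with 70% EtOH, OD read at 578 nm; initial density from fixed wells. IC50 from 16–24 replicates per experiment.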

In assay [2] the test system is MCF7. The assay can be described thus: Antiproliferative activity against human MCF7 cells after 5 days by microplate assay. The assay is classed as functional, cell-based. Particulars: MCF7, 120 h. The method in brief:
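MCF-7 cells in EMEM with sodium pyruvate, gentamycin, NaHCO3, phenol red, 10% FCS; grown 2–3 days in 96-well plates, then medium with compound (0.1% DMF in controls) for 5 days. Glutaric dialdehyde fixation, 0.02% crystal violet staining, 70% EtOH extraction, OD 578 nm. Initial density from fixed wells. IC50; mean of two independent experiments, 16–24 replicates.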

Assay [3] deals with MDA-MB-231. In words: Cell cycle arrest in MDA-MB-231 cells by accumulation at G2/M phase at 0.1 uM after 24 hrs by flow cytometry. The assay is classed as functional, cell-based. Particulars: Homo sapiens. The method in brief:
(§1)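 Cells grown to 70–80% confluence in flasks and exposed 24 h to compound in DMF (0.1% final), one flask per concentration. Trypsinized, fixed in ice-cold 70% EtOH, DNA extraction buffer 5 min, propidium iodide staining ≥30 min at room temperature. Flow cytometry of 8,000–15,000 events; percentages of sub-G1, G1/G0, S, G2/M cells; representative of two experiments.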
A general note: Flow cytometry measures light scatter and fluorescence of single cells or particles in a stream.

The subject of assay [4] is MDA-MB-231. The assay can be described thus: Cell cycle arrest in MDA-MB-231 cells by accumulation at G2/M phase at 0.5 uM after 24 hrs by flow cytometry. The assay is classed as functional, cell-based. Particulars: Homo sapiens. The method in brief:
as §1

Assay [5] concerns MDA-MB-231. The assay can be described thus: Cell cycle arrest in MDA-MB-231 cells by accumulation at G2/M phase at 1.0 uM after 24 hrs by flow cytometry. Particulars: Homo sapiens. The assay is classed as functional, cell-based. The method in brief: as §1
Assay [6] concerns A-431. The assay can be described thus: Inhibition of cell growth in human A431 cells after 3 days by microplate assay. The assay is classed as functional, cell-based. Particulars: A-431, 72 h. The method in brief:
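A-431 vulva carcinoma cells, crystal violet microplate protocol as for MDA-MB 231 but with 5% FCS; 3 days' exposure, 0.1% DMF controls. Fixation with glutaric dialdehyde, 0.02% crystal violet, 70% EtOH extraction, OD 578 nm. IC50, mean of four independent experiments with 16–24 replicates ± SD.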

Assay [7] is filed under the species Bos taurus. The assay can be described thus: Inhibition of temperature-induced tubulin polymerization of calf brain at 40 uM. Further details: scale not given: the % may be the effect or the level left. The method in brief: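 Calf brain tubulin purified by temperature-dependent polymerization cycles, then depolymerized at 0 °C in PEMG buffer. Supernatant preincubated 15 min at 37 °C with compound (40 µM, DMSO), chilled, and GTP added. Polymerization started by shifting from 2 °C to 37 °C, followed by absorbance at 350 nm over 20 min. Reported relative to inhibitor-free controls (100%).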

Assay [8] concerns MDA-MB-231. In words: Cell cycle arrest in MDA-MB-231 cells by accumulation at G2/M phase at 0.01 uM after 24 hrs by flow cytometry. The assay is classed as functional, cell-based. Particulars: Homo sapiens. In a few lines: as §1
Assay [9] can be described thus: Antitumor activity against MXT cells xenografted B2D2F1 mouse at 10 mg/kg, sc relative to control. The assay is classed as functional. Particulars: route subcutaneous. In a few lines: (§2)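 Hormone-resistant MXT tumor pieces (1 mm³) transplanted into 8- to 9-week-old female B2D2F1 mice, groups of 6–8, randomly assigned. Compound given subcutaneously three times per week for two weeks. Tumor area compared with untreated controls (T/C × 100). Body weight change taken between first and last treatment day.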

Assay [10] in a line: Antitumor activity against MXT cells xenografted B2D2F1 mouse at 30 mg/kg, sc relative to control. Type of assay: functional. Conditions: route subcutaneous. In a few lines:
as §2

The subject of assay [11] is Mus musculus. The assay can be described thus: Effect on body weight in MXT cells xenografted B2D2F1 mouse at 10 mg/kg, sc. Type of assay: functional. Conditions: route subcutaneous. In a few lines: as §2
Assay [12] concerns Mus musculus. In words: Effect on body weight in MXT cells xenografted B2D2F1 mouse at 30 mg/kg, sc. The assay is classed as functional. Conditions: route subcutaneous. The method in brief: as §2
The subject of assay [13] is HL-60 (Homo sapiens). In words: Inhibition of cell growth in human HL-60 cells after 48 hrs by MTT assay. Conditions: HL-60, 48 h.
The subject of assay [14] is HL-60 (Homo sapiens). The assay can be described thus: Induction of apoptosis in human HL-60 cells assessed as increase in caspase 3 activation at 1 uM after 24 hrs.
Assay [15] concerns HL-60 (Homo sapiens). In words: Induction of apoptosis in human HL-60 cells assessed as increase in caspase 9 activation at 1 uM after 24 hrs.

Turning to `COc1ccc2c(C=C(C#N)C#N)c(-c3ccc(C)cc3)[nH]c2c1`, the IC50 was 180 nM in assay [1] and 250 nM in assay [2].
`N#CC(C#N)=Cc1c(-c2ccccc2)[nH]c2ccccc12`: the values for the IC50 in assay [1] and in assay [2] were 430 nM and 190 nM, respectively.
As to `CCCCc1ccc2[nH]c(-c3ccc(C)cc3)c(C=C(C#N)C#N)c2c1`, the figures for the IC50 in assay [1] and in [2] were 65 nM and 100 nM, respectively.
The matching figures for `CCCCCc1ccc2[nH]c(-c3ccc(C(F)(F)F)cc3)c(C=C(C#N)C#N)c2c1`: 78 nM and 100 nM.
Consider `COc1ccc(-c2[nH]c3ccc(C)cc3c2C=C(C#N)C#N)cc1`, for which the IC50 in [1] came to 280 nM; in [2], 200 nM.
Take `CCCCCCc1ccc2[nH]c(-c3ccc(OC)cc3)c(C=C(C#N)C#N)c2c1`: the IC50 in [1] amounted to 46 nM; in [2], 25 nM. Further, the result in assay [3], in [4] and in [5] was Active.
In the case of `COc1ccc(-c2[nH]c3ccccc3c2C=O)cc1`, the IC50 in assay [1] amounted to 470 nM; in assay [2], 180 nM; in assay [6], 210 nM. The same compound displayed an Activity in assay [7] of 3%.
Turning to `COc1ccc(-c2[nH]c3ccccc3c2C=C(C#N)C#N)cc1`, the IC50 in assay [1] was 720 nM; in assay [2] it was 770 nM.
Compound `CC[C@]1(O)C[C@H]2CN(CCc3c([nH]c4ccccc34)[C@@](C(=O)OC)(c3cc4c(cc3OC)N(C=O)[C@H]3[C@@](O)(C(=O)OC)[C@H](OC(C)=O)[C@]5(CC)C=CCN6CC[C@]43[C@@H]65)C2)C1` [VINCRISTINE] showed an IC50 in assay [1] of 4.5 nM. Besides, the outcome in assay [8] and in assay [3] was Active.
In the case of `CCCc1ccc2[nH]c(-c3ccc(OC)cc3)c(C=C(C#N)C#N)c2c1`, the IC50 worked out at 83 nM in assay [1] and 190 nM in assay [2].
For the compound `COc1ccc(-c2[nH]c3cc(OC)ccc3c2C=C(C#N)C#N)cc1`, the IC50 in assay [1] came out at 260 nM; in assay [2], 300 nM.
On to `COc1ccc(-c2[nH]c3cc(Cl)c(C)cc3c2C=C(C#N)C#N)cc1`, for which the figures for the IC50 in [1] and in assay [2] were 75 nM and 200 nM, respectively.
With `COc1ccc(-c2[nH]c3cc(F)ccc3c2C=C(C#N)C#N)cc1`, the IC50 was determined as 280 nM in assay [1] and 220 nM in assay [2]. Moreover, the Activity worked out at 74% in assay [9], 56% in [10], 3.6% in [11] and 2.3% in assay [12].
As for `CCCCc1ccc2[nH]c(-c3ccc(CC)cc3)c(C=C(C#N)C#N)c2c1`, the IC50 turned out to be 76 nM in [1] and 200 nM in assay [2].
`COc1cc([C@@H]2c3cc4c(cc3[C@@H](O[C@@H]3O[C@@H]5CO[C@@H](C)O[C@H]5[C@H](O)[C@H]3O)[C@H]3COC(=O)[C@H]23)OCO4)cc(OC)c1O` [ETOPOSIDE]: the IC50 in [13] was 315 nM.
Consider `CCCCc1ccc2[nH]c(-c3ccc(OC)cc3)c(C=C(C#N)C#N)c2c1`, for which the IC50 in assay [1] amounted to 26 nM; in assay [2], 13 nM.
As to `COc1ccc(-c2[nH]c3ccc(OC)cc3c2C=C(C#N)C#N)cc1`, the IC50 in [1] came to 590 nM; in [2] it was 340 nM.
`COc1ccc(-c2[nH]c3cc(F)ccc3c2C=O)cc1`: the figures for the IC50 in assay [1], in assay [2] and in [6] were 47 nM, 43 nM and 180 nM, respectively. In assay [7], this compound yielded an Activity of 8%.
Consider `COc1ccc(-c2[nH]c3ccc(C(C)C)cc3c2C=C(C#N)C#N)cc1`, for which the IC50 was determined as 210 nM in assay [1] and 310 nM in assay [2].
With `CCCCCCc1ccc2[nH]c(-c3ccc(C(F)(F)F)cc3)c(C=C(C#N)C#N)c2c1`, the IC50 in assay [1] is 150 nM; in assay [2], 68 nM.
As for `CCCCc1ccc2[nH]c(-c3ccc(C(F)(F)F)cc3)c(C=C(C#N)C#N)c2c1`, the IC50 in assay [1] is 56 nM; in assay [2] it was 150 nM; in [13], 70 nM. Also, the outcome in assay [14] and in [15] was Active.
Turning to `COc1ccc(-c2[nH]c3ccc(F)cc3c2C=C(C#N)C#N)cc1`, the IC50 in assay [1] is 400 nM; in [2], 310 nM.
Take `CCCCCc1ccc2[nH]c(-c3ccc(OC)cc3)c(C=C(C#N)C#N)c2c1`: the figures for the IC50 in assay [1], in assay [2] and in [13] were 42 nM, 76 nM and 41 nM, respectively. Also, the outcome in assay [14] and in assay [15] was Active.
As for `O=Cc1c(-c2ccccc2)[nH]c2ccccc12` [2-PHENYL-1H-INDOLE-3-CARBALDEHYDE], the IC50 came out at 420 nM in assay [1], 650 nM in [2] and 760 nM in [6]. In assay [7], this compound registered an Activity of 98%.
On to `COc1ccc(-c2[nH]c3ccc(OC)cc3c2C=O)cc1`, for which the IC50 in assay [1] turned out to be 260 nM; in assay [2], 180 nM; in assay [6] it was 200 nM. The compound further yielded an Activity in assay [7] of 7%.
